From paper PMC6528680 (Journal of natural products, 2019) come the findings set out here.

The format of data set [1] is in vivo, mice (C57BL/6J, C3H/HeJ). The note with it: mouse, po, 500 mg/kg. The gist of the method:
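Oral gavage of 500 mg/kg in DMSO to C57BL/6J and C3H/HeJ mice (n=3–4/group), with sampling at 30 min under isoflurane. Marrow pellets were suspended in 50 mM sodium acetate pH 5 for 2 h on ice and centrifuged. Serum was acidified to pH 5 with HCl before HLB extraction and LC/MS. Marrow concentrations were corrected to pellet volume, assuming density 1.06 g/ml. Mean ± SEM.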

The target in data set [2] is T1, GUSB (Mus musculus, UniProt P12265).
T1 sequence (P12265 23-648): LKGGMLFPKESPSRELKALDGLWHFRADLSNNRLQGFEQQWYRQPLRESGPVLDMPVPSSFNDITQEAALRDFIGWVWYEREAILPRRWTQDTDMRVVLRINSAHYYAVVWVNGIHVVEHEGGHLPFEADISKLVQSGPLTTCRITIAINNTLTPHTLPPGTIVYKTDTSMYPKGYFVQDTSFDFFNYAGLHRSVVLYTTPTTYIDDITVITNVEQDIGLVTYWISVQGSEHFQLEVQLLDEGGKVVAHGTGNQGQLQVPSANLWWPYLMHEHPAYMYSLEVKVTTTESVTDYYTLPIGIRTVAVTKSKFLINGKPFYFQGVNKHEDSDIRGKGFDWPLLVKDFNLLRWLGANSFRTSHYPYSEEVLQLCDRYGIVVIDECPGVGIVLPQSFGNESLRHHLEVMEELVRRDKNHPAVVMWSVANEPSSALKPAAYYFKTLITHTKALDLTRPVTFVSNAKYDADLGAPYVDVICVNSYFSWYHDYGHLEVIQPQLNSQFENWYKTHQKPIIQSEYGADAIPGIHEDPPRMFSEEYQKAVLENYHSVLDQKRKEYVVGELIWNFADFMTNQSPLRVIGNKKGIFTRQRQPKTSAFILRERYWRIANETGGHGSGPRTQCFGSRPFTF
Format: biochemical, C57BL/6J mice. The note with it: 0.5 μM curcumin-glucuronide added ex vivo, sodium acetate buffer 50 mM pH 5, 2 h.

Data set [3] addresses T2, rh-HPSE (Homo sapiens, UniProt Q9Y251).
T2 sequence (Q9Y251 158-543 limits assumed): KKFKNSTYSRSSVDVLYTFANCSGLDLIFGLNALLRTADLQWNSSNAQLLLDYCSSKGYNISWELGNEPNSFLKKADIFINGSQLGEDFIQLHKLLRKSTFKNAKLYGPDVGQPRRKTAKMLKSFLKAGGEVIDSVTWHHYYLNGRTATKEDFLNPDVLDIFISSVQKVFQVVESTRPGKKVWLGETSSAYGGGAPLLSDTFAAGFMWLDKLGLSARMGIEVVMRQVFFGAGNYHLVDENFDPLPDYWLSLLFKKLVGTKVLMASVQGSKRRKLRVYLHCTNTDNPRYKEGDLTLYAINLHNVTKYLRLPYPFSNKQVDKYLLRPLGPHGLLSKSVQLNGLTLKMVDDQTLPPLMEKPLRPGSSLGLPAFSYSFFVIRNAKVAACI
T2 sequence (Q9Y251 36-109 limits assumed): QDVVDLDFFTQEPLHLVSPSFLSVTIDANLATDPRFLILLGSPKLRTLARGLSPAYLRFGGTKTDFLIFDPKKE
The data set can be described thus: Deconjugation of curcumin-glucuronide by recombinant enzyme. Format: biochemical. The note with it: 5 μg/mL (100 nM) enzyme, 459 nM substrate, 24 h, 37°C, pH 5. The gist of the method:
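Recombinant human enzyme was incubated with synthesized glucuronide substrate in an enzyme-optimized pH 5 buffer for 24 h at 37°C. Activity was taken from quantitation of the remaining glucuronide substrate and the released aglycone product. n=3–6 per group.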

Data set [4] concerns the target T1, GUSB. Format: biochemical, C57BL/6NJ mice. The note with it: 10 μM added in vitro, 2 h, 37°C, physiologic pH.
In data set [5] the test system is RANKL-stimulated osteoclast formation in RAW 264.7 cells. The data set can be described thus: RANKL-stimulated osteoclastogenesis assay. The data set is classed as cell-based, murine. The note with it: even at 10-fold higher doses than the curcumin IC50. An outline of the steps:
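RAW 264.7 cells were seeded at 5×10^3/well in DMEM with 10% FBS and 1% pen/strep and left to adhere overnight at 37°C, 5% CO2. They were pretreated 4 h with the test compound, then stimulated with recombinant mouse RANKL (50 ng/mL final) for 72 h at 37°C. TRAP-positive multinucleated osteoclasts were counted. n=4/group, mean ± SEM.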

The format of data set [6] is in vivo, mice (C57BL/6J, C3H/HeJ, mps/mps). The note with it: for concentration at 20 min: mouse, ip, 100 mg/kg. The gist of the method:
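Test compound dosed IP at 100 mg/kg in DMSO to 15-week female BL/6J, female HeJ and male mps/mps mice (n=3–5/group). Blood and marrow were taken under isoflurane at 20 min. Marrow pellets were resuspended in 50 mM sodium acetate pH 5 and held 2 h on ice, then supernatants were kept. Serum was acidified to pH 5, and aglycone and glucuronide were measured by HLB solid-phase extraction and LC/MS. Mean ± SEM.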

Like-named read-outs stand apart in the source and are kept apart here.

In the case of `COc1cc(/C=C/C(=O)CC(=O)/C=C/c2ccc(O[C@@H]3O[C@H](C(=O)O)[C@@H](O)[C@H](O)[C@H]3O)c(OC)c2)ccc1O` [curcumin-glucuronide], the concentration at 30 min in data set [1] (C57BL/6J, bone marrow suspension) turned out to be 0.36 µM; in data set [1] (C57BL/6J, serum), 82.7 µM; in data set [1] (male, C3H/HeJ, bone marrow suspension), 1.19 µM; in data set [1] (male, C3H/HeJ, serum) it was 80 µM. The “Deconjugation by soluble GUSB activity in cell-free marrow fractions” value in data set [2] is listed as “sufficient to deconjugate”. Further, the “Ability of HPSE to deconjugate curcumin glucuronide” value in data set [3] is “only GUSB and KL were able to deconjugate”. In data set [4], the “Deconjugation in conditioned media from bone marrow cells” value is “forming detectable aglycone curcumin”. Moreover, the “Effect on RANKL-stimulated osteoclast formation” value in data set [5] was “without effect”. For the same molecule, the concentration at 20 min was found to be 2.7 µM in data set [6] (female, C3H/HeJ, bone marrow suspension); 92.1 µM in data set [6] (female, C3H/HeJ, serum); 1.3 µM in data set [6] (female, C57BL/6J, bone marrow suspension); 92.7 µM in data set [6] (female, C57BL/6J, serum); 151 µM in data set [6] (male, mps/mps, serum). Further, the “Increase of bone marrow curcumin-glucuronide concentrations vs BL/6J” value in data set [6] (mps/mps mice, IP curcumin) is 4 fold.
